ChEMBL document CHEMBL4673192, “Structure-activity relationship studies on 2,5,6-trisubstituted benzimidazoles targeting Mtb-FtsZ as antitubercular agents” (RSC Med Chem, 2021)
pIC50: −log10 of the molar value. Converted amounts (≈) assume the structure as drawn.

Key:
[1] = tested on: Mycobacterium tuberculosis; assay: Antitubercular activity against Mycobacterium tuberculosis H37Rv incubated for 6 days by alamar blue assay; format: functional; settings: 144 h, time 6 day
How it was run: (§1)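 MABA (protocol A): Mtb H37Rv grown in 7H9 with 10% OADC and 0.05% Tween-80 and used at mid-log phase. Compounds from DMSO stocks were serially diluted 2-fold, and the inoculum was set to OD600 0.005. Plates were incubated 6 days at 37 °C, then Alamar Blue was added for a further 24 h. MIC is the lowest concentration (μg mL−1) preventing the colour change.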

[2] = tested on: Mycobacterium tuberculosis; assay: Antitubercular activity against mid logarithmic stage Mycobacterium tuberculosis H37Rv incubated for 6 days by alamar blue assay; format: functional; settings: 144 h, time 6 day
How it was run: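 Protocol B: the mid-log H37Rv culture (OD580 0.4) was diluted 1:100 and mixed with an equal volume of serially diluted compound (DMSO). After 6 days at 37 °C, Alamar blue plus 20% Tween 80 was added. Plates were read 24 h later at 570 nm against a 600 nm reference. Untreated inoculum wells gave the survival-inhibition curve, and rifampicin served as positive control.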

[3] = tested on: Mycobacterium tuberculosis; assay: Antitubercular activity against Mycobacterium tuberculosis H37Rv by microplate alamar blue assay; format: functional; how it was run: as §1
[4] = tested on: Mycobacterium tuberculosis; assay: Antitubercular activity against Mycobacterium tuberculosis H37Rv infected in immune compromised GKO mouse assessed as spleen log CFU reduction; format: functional
[5] = tested on: Mycobacterium tuberculosis; assay: Antitubercular activity against Mycobacterium tuberculosis H37Rv infected in immune compromised GKO mouse assessed as lung log CFU reduction; format: functional
[6] = Cytotoxicity against human HepG2 cells assessed as reduction in cell viability at 20 uM incubated for 72 hrs by MTT assay relative to control; format: cell-based; settings: read-out: INH
How it was run: (§2)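 MTT assay: cells were seeded at 2500/well and attached overnight to 70–90% confluency (HepG2 in RPMI-1640, WI-38 in DMEM, each with 10% FBS). Compound was given at 20 μM final with 0.5% DMSO for 72 h. MTT was applied for 4 h in the dark and the formazan dissolved in DMSO, with OD read at 570 nm. % inhibition is relative to the DMSO control, mean of triplicate.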

[7] = Cytotoxicity against human WI-38 cells assessed as reduction in cell viability at 20 uM incubated for 72 hrs by MTT assay relative to control; format: cell-based; settings: read-out: INH; how it was run: as §2
[8] = Therapeutic index, ratio of IC50 for human WI-38 cells to MIC for Mycobacterium tuberculosis H37Rv; format: toxicity; settings: read-out: TI
WI-38 = assay: Cytotoxicity against human WI-38 cells assessed as reduction in cell viability incubated for 72 hrs by MTT assay; format: cell-based; settings: WI-38, 72 h

| Structure (SMILES) | MIC99 [1] [µg/mL] | also measured |
| --- | --- | --- |
| CCCCOC(=O)Nc1cc2nc(C3CCCCC3)[nH]c2cc1N(C)C | 0.06 (≈ 0.167 µM) | MIC99 [2]: 0.008 µg/mL (≈ 0.0223 µM) |
| CN(C)c1cc2[nH]c(C3CCCCC3)nc2cc1NC(=O)c1ccc(C(F)(F)F)cc1F |  | MIC [3]: 0.16 µg/mL (≈ 0.357 µM); Activity [4]: 3.9 log10CFU; Activity [5]: 5.7 log10CFU |
| CN(C)c1cc2[nH]c(C3CCCCC3)nc2cc1NC(=O)c1ccc(OC(F)(F)F)cc1F | 0.16 (≈ 0.344 µM) | MIC [3]: 0.16 µg/mL (≈ 0.344 µM); Activity [4]: 3.9 log10CFU; cytotoxicity at 72 h, 20 µM [6]: 57%; cytotoxicity at 72 h, 20 µM [7]: 78%; Activity [5]: 5.7 log10CFU; MIC99 [2]: 0.019 µg/mL (≈ 0.0409 µM) |
| CCCCOC(=O)Nc1cc2nc(CN3CCOCC3)[nH]c2cc1N(C)C | 2.4 (≈ 6.39 µM) | MIC99 [2]: 1.6 µg/mL (≈ 4.26 µM) |
| Cc1ccc(C(=O)Nc2cc3nc(C4CCCC4)[nH]c3cc2N(C)C)cc1 | 0.625 (≈ 1.72 µM) |  |
| COc1ccc(CC(=O)Nc2cc3nc(CN(C)c4ccccc4)[nH]c3cc2N(C)C)cc1 | > 10 |  |
| CCCCOC(=O)Nc1cc2nc(CN(C)c3ccccc3)[nH]c2cc1N(C)C | 0.16 (≈ 0.405 µM) |  |
| COc1ccc(C(=O)Nc2cc3nc(Cc4ccccc4)[nH]c3cc2N(C)C)cc1 | 1.25 (≈ 3.12 µM) |  |
| Cc1ccc(C(=O)Nc2cc3nc(Cc4ccccc4)[nH]c3cc2N(C)C)cc1 | 1.56 (≈ 4.06 µM) |  |
| CN(C)c1cc2[nH]c(C3CCCC3)nc2cc1NC(=O)c1ccccc1 | 1.56 (≈ 4.48 µM) |  |
| CCCCOC(=O)Nc1cc2nc(SCC3CCCCC3)[nH]c2cc1N(C)C | 0.015 (≈ 0.0371 µM) | cytotoxicity at 72 h, 20 µM [6]: 0%; selectivity ratio [8]: > 100; cytotoxicity at 72 h, 20 µM [7]: 52%; pIC50 (WI-38): 4.70; MIC99 [2]: 0.0039 µg/mL (≈ 0.00964 µM) |
| CN(C)c1cc2[nH]c(Cc3ccccc3)nc2cc1NC(=O)c1ccc(F)cc1 | 0.63 (≈ 1.62 µM) |  |
| CCC(CC)c1nc2cc(NC(=O)c3ccc(OC)c(OC)c3)c(N(C)C)cc2[nH]1 | 12.5 (≈ 30.4 µM) |  |
| CCCCOC(=O)Nc1cc2nc(C3CCOCC3)[nH]c2cc1N(C)C | > 2.5 |  |
| CN(C)c1cc2[nH]c(C3CCOCC3)nc2cc1NC(=O)c1ccc(OC(F)(F)F)cc1F | 10 (≈ 21.4 µM) |  |
| CCC(CC)c1nc2cc(NC(=O)c3ccc(OC(F)(F)F)cc3)c(N(C)C)cc2[nH]1 | 0.31 (≈ 0.714 µM) |  |
| CCC(CC)c1nc2cc(NC(=O)c3ccccc3)c(N(C)C)cc2[nH]1 | 1.56 (≈ 4.45 µM) |  |
| CN(C)c1cc2[nH]c(Cc3ccccc3)nc2cc1NC(=O)C(C)(C)C | > 10 |  |
| CN(C)c1cc2[nH]c(C3CCCC3)nc2cc1NC(=O)c1ccc(F)cc1F | 0.625 (≈ 1.63 µM) |  |

| Structure (SMILES) | MIC99 [1] [µg/mL] | also measured |
| --- | --- | --- |
| CCC(CC)C(=O)Nc1cc2nc(C3CCCC3)[nH]c2cc1N(C)C | > 50 |  |
| CCCCOC(=O)Nc1cc2nc(C(CC)CC)[nH]c2cc1N(C)C | 0.078 (≈ 0.225 µM) | cytotoxicity at 72 h, 20 µM [6]: 32%; cytotoxicity at 72 h, 20 µM [7]: 77% |
| CCCc1ccc(C(=O)Nc2cc3nc(CN(C)c4ccccc4)[nH]c3cc2N(C)C)cc1 | 5 (≈ 11.3 µM) |  |
| CCC(CC)c1nc2cc(NC(=O)c3ccc(C)cc3)c(N(C)C)cc2[nH]1 | 0.5 (≈ 1.37 µM) |  |
| CCCCOC(=O)Nc1cc2nc(SCC)[nH]c2cc1N(C)C | 1.2 (≈ 3.57 µM) | MIC99 [2]: 0.16 µg/mL (≈ 0.476 µM) |
| CN(C)c1cc2[nH]c(C3CCCC3)nc2cc1NC(=O)C1CCC1 | > 10 |  |
| CCC(CC)c1nc2cc(NC(=O)c3ccccc3OC)c(N(C)C)cc2[nH]1 | 1.56 (≈ 4.1 µM) |  |
| CN(C)c1cc2[nH]c(C3CCCC3)nc2cc1NC(=O)C(C)(C)C | 50 (≈ 152 µM) |  |
| CCCCOC(=O)Nc1cc2nc(SC3CCCCC3)[nH]c2cc1N(C)C |  | cytotoxicity at 72 h, 20 µM [6]: 50%; cytotoxicity at 72 h, 20 µM [7]: 87%; MIC99 [2]: < 0.0081 µg/mL |
| CCC(CC)C(=O)Nc1cc2nc(Cc3ccccc3)[nH]c2cc1N(C)C | > 10 |  |
| CCCCOC(=O)Nc1cc2nc(SCc3ccccc3)[nH]c2cc1N(C)C | 0.31 (≈ 0.778 µM) |  |
| CCCCOC(=O)Nc1cc2nc(SC)[nH]c2cc1N(C)C | 9.6 (≈ 29.8 µM) | MIC99 [2]: 1.28 µg/mL (≈ 3.97 µM) |
| CN(C)c1cc2[nH]c(Cc3ccccc3)nc2cc1NC(=O)c1ccccc1 | 1.25 (≈ 3.37 µM) |  |
| CN(C)c1cc2[nH]c(CN(C)c3ccccc3)nc2cc1NC(=O)c1ccc(C(C)(C)C)cc1 | 2.5 (≈ 5.49 µM) |  |
| CC(C)c1nc2cc(NC(=O)c3ccc(C(C)(C)C)cc3)c(N(C)C)cc2[nH]1 | 0.78 (≈ 2.06 µM) |  |
| CN(C)c1cc2[nH]c(Cc3ccccc3)nc2cc1NC(=O)c1ccc(F)cc1F | 0.63 (≈ 1.55 µM) |  |
| CCCCOC(=O)Nc1cc2nc(CN3CCCC3)[nH]c2cc1N(C)C | 2.4 (≈ 6.68 µM) | MIC99 [2]: 1.6 µg/mL (≈ 4.45 µM) |
| CCCCOC(=O)Nc1cc2nc(C(C)C)[nH]c2cc1N(C)C | 1.25 (≈ 3.93 µM) |  |
| CCC(CC)c1nc2cc(NC(=O)c3ccc(F)cc3)c(N(C)C)cc2[nH]1 | 0.78 (≈ 2.12 µM) |  |

| Structure (SMILES) | MIC99 [1] [µg/mL] | also measured |
| --- | --- | --- |
| CN(C)c1cc2[nH]c(CN(C)c3ccccc3)nc2cc1NC(=O)c1ccc(OC(F)(F)F)cc1F | 0.29 (≈ 0.578 µM) | cytotoxicity at 72 h, 20 µM [6]: 30%; cytotoxicity at 72 h, 20 µM [7]: 59%; MIC99 [2]: 0.19 µg/mL (≈ 0.379 µM) |
| CN(C)c1cc2[nH]c(C3CCOCC3)nc2cc1NC(=O)c1ccc(OC(F)(F)F)cc1 | > 10 |  |
| CN(C)c1cc2[nH]c(CN(C)c3ccccc3)nc2cc1NC(=O)c1ccc(F)cc1F | 1.25 (≈ 2.87 µM) |  |
| CCCCOC(=O)Nc1cc2nc(Cc3ccccc3)[nH]c2cc1N(C)C | < 0.078 | cytotoxicity at 72 h, 20 µM [6]: 80%; cytotoxicity at 72 h, 20 µM [7]: 93% |
| CCCCOC(=O)Nc1cc2nc(CN(CCC)CCC)[nH]c2cc1N(C)C | 0.16 (≈ 0.411 µM) | cytotoxicity at 72 h, 20 µM [6]: 0%; cytotoxicity at 72 h, 20 µM [7]: 4% |
| CN(C)c1cc2[nH]c(C3CCCC3)nc2cc1NC(=O)c1ccc(F)cc1 | 0.78 (≈ 2.13 µM) |  |
| CCCCOC(=O)Nc1cc2nc(-c3cccs3)[nH]c2cc1N(C)C | > 10 |  |
| CCCCOC(=O)Nc1cc2nc(C3CCCC3)[nH]c2cc1N(C)C | 0.31 (≈ 0.9 µM) | cytotoxicity at 72 h, 20 µM [6]: 42%; cytotoxicity at 72 h, 20 µM [7]: 86% |
| CCC(CC)c1nc2cc(NC(=O)c3ccc(F)cc3F)c(N(C)C)cc2[nH]1 | 0.71 (≈ 1.84 µM) |  |
| CN(C)c1cc2[nH]c(C3CCCC3)nc2cc1NC(=O)c1ccc(OC(F)(F)F)cc1 | 1.56 (≈ 3.61 µM) |  |
| CN(C)c1cc2[nH]c(C3CCCC3)nc2cc1NC(=O)c1ccc(C(C)(C)C)cc1 | 0.78 (≈ 1.93 µM) |  |
| COc1ccccc1C(=O)Nc1cc2nc(C3CCCC3)[nH]c2cc1N(C)C | 12.5 (≈ 33 µM) |  |
| CN(C)c1cc2[nH]c(Cc3ccccc3)nc2cc1NC(=O)c1ccc(C(C)(C)C)cc1 | 0.33 (≈ 0.774 µM) |  |
| CCCCOC(=O)Nc1cc2nc(SC(C)C)[nH]c2cc1N(C)C | 0.31 (≈ 0.884 µM) |  |
| Cc1ccc(C(=O)Nc2cc3nc(CN(C)c4ccccc4)[nH]c3cc2N(C)C)cc1 | 1.25 (≈ 3.02 µM) |  |
| CCCCOC(=O)Nc1cc2nc(Sc3ccccc3)[nH]c2cc1N(C)C | 0.31 (≈ 0.806 µM) |  |
| COc1ccc(C(=O)Nc2cc3nc(C4CCCC4)[nH]c3cc2N(C)C)cc1 | 1.25 (≈ 3.3 µM) |  |
| CCCCOC(=O)Nc1cc2nc(CN3CCCCC3)[nH]c2cc1N(C)C | 0.14 (≈ 0.375 µM) | cytotoxicity at 72 h, 20 µM [6]: 0%; cytotoxicity at 72 h, 20 µM [7]: 60%; MIC99 [2]: 0.09 µg/mL (≈ 0.241 µM) |
| CN(C)c1cc2[nH]c(Cc3ccccc3)nc2cc1NC(=O)c1ccc(OC(F)(F)F)cc1 | 1.25 (≈ 2.75 µM) |  |
